37 variants from the RNAGym collection of RNA variant scans (doi:10.1126/science.aae0568) can be followed below.

Variants at the floor of the assay were thinned out.

B1: tRNA (parent)
chain: GUUCCGUUGGCGUAAUGGUAACGCGUCUCCCUCCUAAGGAGAAGACUGCGGGUUCGAGUCCCGUACGGAACG

This data set covers variants of B1. The data set can be described thus: yeast fitness relative to wild type (ratio to wild type); higher = fitter; tRNA-Arg(CCU), competitive growth, 37 C, YPD. In short, it runs like this: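 The tRNA-Arg(CCU) gene variants were made by chemical synthesis with a 3% per-site mutation rate at 69 sites and inserted at the native genomic locus of Saccharomyces cerevisiae. After pooling, the strains were competed in YPD at 37°C for 24 hours in six parallel replicates. Gene amplicons from the start population and each end population were read by 100-nucleotide paired-end sequencing, and Darwinian fitness relative to wild type was taken from genotype frequency changes. Genotypes needed ≥ 100 starting reads, and estimates < 0.5 were set to 0.5.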
On to GUUCCGUUGGCGUCAUGGUAACGCGUCUCCCUCCUGAGGAGAUGACUGCGGGUUCGAGUCCCGUACGAAACG, for which the yeast fitness was 0.522. Regarding GUUCCGUUGGCGUCAUGGUAAGGCAUCUCCUUCCUAAGGAGAAGACUGCGGGUUCGAGUCCCGUACGGAACG, the yeast fitness is 0.528. Next, GUUCCGUUGGCGUCAUGGUAACGGGUCUCCCUCCUAAGGAAAAAACUGCGGGAUCGAGUCCCGUAUGGAACG: at most 0.5; GUUCCGUUGGCGUCAGGGUAACGCGUCUUCCUCCUAAGGAGAAGACUGCGGGUCCGAGUCCCGUACGGAACG: at most 0.5; GUUCCGUUGGCGUCAUGGUAACGCGUGUCCCUCCUAAGGAGAAGAGUGCGGGUUCGAGUCCUGUACGGAACG: at most 0.5. Next, GUUCCGUUGGCGUCAUGGUAUCGCGUCUCCCUCCUAAGGAGCAGACUGCGGGUUCGACUCCCGUACGGAACG: at most 0.5; GUUCCGUUGGCGUCAUCAUAACCCGUCUCCCUCCUAAGGAGAAGACUGCGGGUUCGAGUCCCGUACGGAACG: 0.554; GUUCCGUUGGCGUCAUGGUAACCCGUCUCCCUCCUUAGGAGAAGACUGCGGGUUCGAGUCCCGUACGGAACG: 0.68.

For GUUCCGUUGGCGUCAUGGUAACGCGUCUCCCUCCUAAGGAGAAGAGUGCGGGUUCGAGUCCUGUAUGGAACG, the yeast fitness is at most 0.5.

On to GUUCCGUUGGCGUCAUGGUAACGCGUCUCCCUCCUAAGGAGAACACUGCGGGUUCGAGUCCCGUACGGAACG, for which the yeast fitness amounted to 0.577. Next, GUUCCGUUGGCGUCAUGGUAACGCGUCUCCCUCAUAAGGAGAAGACUCCGGGUUCGAGUCCCGUACGGAACG: at most 0.5.

GUUCCGUUGGCGUCAUGGUAACGCGUUUCUCUCAUAAGGAGAAGACUGCGGGUUCGAGUCCAGUACGGAACG: the yeast fitness was at most 0.5.

As for GUUCCGUUGGCGUCAUGGCAACGCGUCUCCCUGCUAAGGAGAAGACUGCGGGUUCGAGUCCCGUACGGAACG, the yeast fitness came out at 0.641. The figure for GUUCCGUUGGCGUCAUGGUAACGCGUCUCCCUCCUAAGGAGAAGACUGCGGGUUCGAGUCCCGUCCGGAACG is 0.635; for GUUCCGUUGGCGUCAUGGUAACGCGUCUCCCUCCUAAGGAGAAGACUGCGGGUUCGAGUCCCGUUCGGAACG it is 0.62. The figure for GUUCCGUUGGCGUCAUGGUAACGCGUCUCCCUCCUAAGGAGAAGACUGCAGGUUGGAGUCCAGUACGGAACG is 0.692; for GUUCCGUUGGCGUCAUGGUAACGCGUCUCCCUCCUAAGGAGAAGACUGCGGGUUCGAGUCCCGUACGGAGCG it is 0.749. Next, GUUCCGUUGGCGUCAUGGUAACGCGUCUCCCUCCUAAGGAGAAGUCUGCGGGUUCGAGUCCCGUACGGUACG: 0.619. For GUUCCGUUGGCGUCAAGGUAACGCGUCUCCCUCCUAAGGACAAGACUGCGGGUUCGAGUCCCGUACGGAACG, the yeast fitness is at most 0.5. For the variant GUUCCGUUGGCGUCAUGGUAACGCGUCUCCCUCCUAAGGAGAAGGCUGCGGGUUCGAGUCCCGUACGGAACG, the yeast fitness came out at 0.611. The figure for GUUCCGUUGGCGUCAUGGUAACGCGUCUCCCUCCUAAGGAGAAGACUGCGGGUUCGAGUCGCGUACGGAACG is 0.536. Next, GUUCCGUUGGCGUCAUGGUAAUGCGUCUCCCUCAUAAGGAGAAGACUGCGGGUUCGAGUCCCGUACGGAACG: at most 0.5; GUUCCGUUGGCGUCAUGGUAACGCGUCUCCCUCCUAAGGAGAAGACUCCGGGUUUGAGUCCCUUACGGAACG: at most 0.5; GUUCCGUUGGCGUCAUGAUUACGCGUCUCCCUCCUAAGGAGAAGACUGCGGGUUCGAGUCCCGUACGGAACG: at most 0.5. Next, GUUCCGUUGGCGUCAUGGUAACGCGUCUCCCUCCUAAGGAGAAGACUGAGGGUUCGAUUCCCGUACGGAACG: at most 0.5; GUUCCGUUGGCGUCAUGGUAAAGCGUCUCCCUCCUAAGGAGAAGAAUGCGGGUUCGAGUCCCGUACGGAACG: 0.605. In the case of GUUCCGUUGGCGUCAUGGUAACGCGUCUCCCUCCUAAGGAGAAGACUGCGGCUUCGCGUCCCCUACGGAACG, the yeast fitness was at most 0.5. Next, GUUCCGUUGGCGUCAUGGUAACGCGUCUCAGUCCUAAGGAGAAGACUGCGGGUUCGAGUCCCGAACGGAACG: 0.584; GUUCCGUUGGCGUCAUGGUAACGUGUCUCCCUCCUAAGGUGAAGACUGCGGGUUGGAGUCCCGUACGGAACG: at most 0.5.

Regarding GUUCCGUUGGCGUCAUGGUAACGCGUCUCCCUCCUAAGGUGAAGACUGCGGGUUGGAGUCUCGUAUGGAACG, the yeast fitness was at most 0.5. The figure for GUUCCGUUGGCGUCAUGGUAACACGUCUCCCUCCUAAGGAGAAGUCUGCGGGUUCGAGUCUCGUACGGAACG is 0.782. The figure for GUUCCGUUGGCGUCAUGGUAACGCGUCUCCCUCCUACGGAGAAGACUGCGGGUUCGAGUCCCGUUCGGAACG is at most 0.5; for GUUCCGUUGGCGUCAUGGUAACGCGUCUCCCUCCUAAGGAGAAGUCUGCCGGUUCGAGUCCCGUAGGGAACG it is at most 0.5; for GUUCCGUUGGCGUCAUGGUAACGCGUCUCCCUCCUAAGGAGAAGACUGCGGGUUCGAGUCCCGUACGCAACG it is 0.687.

For GUUCCGUUGGCGUCAUGGUAACGCGUCUCUCUCCUAAGGAGAGGACUGCGGGUUCGAGUCCCGUACGGAACG, the yeast fitness is at most 0.5.

As to GUUCCGUUGGCGUCAUGGUAACGCGUCUCUCUCCUACGGAGAAGACUGCGGGUUCGAGUCCCGUACGGAACG, the yeast fitness worked out at 0.552. Next, GUUCCGUUGGCGUCAUGGUAUCGCGUCUCCCUCCUAAGGAGAAGAAUGCGGGUUCGAGUCCCGUACGGCACG: 0.59.
